ChEMBL document CHEMBL1156288, “Synthesis and evaluation of tricyclic derivatives containing a non-aromatic amide as inhibitors of poly(ADP-ribose)polymerase-1 (PARP-1)” (Bioorg Med Chem Lett, 2010)

Experiments:
[1] = target: T1, Poly [ADP-ribose] polymerase 1 (Homo sapiens, UniProt P09874); settings: CHO-K1
[2] = Solubility in water; format: physicochemical; settings: buffer
[3] = target: T1, Poly [ADP-ribose] polymerase 1; experiment: Inhibition of PARP1
[4] = Half life in human liver microsomes by LC/MS/MS analysis; format: ADME, Microsome
In short: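 Human liver microsomes incubated at 37 °C. Parent compound quantified by LC/MS/MS at 0, 15, 45 and 80 min, giving t1/2 in min. Mean of triplicate experiments; buspirone run alongside.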

[5] = Half life in rat at 10 mg/kg, iv by LC/MS/MS analysis; format: ADME, organism-based; parameters: dose 10 mg/kg, route intravenous; settings: in vivo
In short: (§1)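 Rats (n = 3) given 10 mg/kg by intravenous administration; plasma levels measured by LC/MS/MS; AUC0-inf, CL and t1/2 reported.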

[6] = Drug level in rat plasma at 10 mg/kg, iv after 0.75 hrs by LC/MS/MS analysis; format: ADME, organism-based; parameters: dose 10 mg/kg, route intravenous
In short: (§2)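 Single intravenous dose of 10 mg/kg in rats, n = 3. Brain (ng/g) and plasma (ng/ml) concentrations measured by LC/MS/MS at 0.17, 0.75 and 4.00 h. Ratio is brain over plasma concentration.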

[7] = Clearance in rat at 10 mg/kg, iv by LC/MS/MS analysis; format: ADME, organism-based; parameters: dose 10 mg/kg, route intravenous; settings: in vivo
In short: as §1

[8] = Drug level in rat brain at 10 mg/kg, iv after 4 hrs by LC/MS/MS analysis; format: ADME, organism-based; parameters: dose 10 mg/kg, route intravenous; settings: read-out: Drug uptake
In short: as §2

[9] = Ratio of drug level in brain to plasma in rat at 10 mg/kg, iv after 4 hrs by LC/MS/MS analysis; format: ADME, organism-based; parameters: dose 10 mg/kg, route intravenous
In short: as §2

[10] = Drug level in rat plasma at 10 mg/kg, iv after 4 hrs by LC/MS/MS analysis; format: ADME, organism-based; parameters: dose 10 mg/kg, route intravenous
In short: as §2

[11] = AUC (0 to infinity) in rat at 10 mg/kg, iv by LC/MS/MS analysis; format: ADME, organism-based; parameters: time infinity, dose 10 mg/kg, route intravenous; settings: plasma
In short: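 Rats (n = 3) received a single 10 mg/kg intravenous dose. Drug levels were measured by LC/MS/MS, and AUC from zero to infinity was derived alongside clearance and half-life as part of the pharmacokinetic profile.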

[12] = Drug level in rat plasma at 10 mg/kg, iv after 0.17 hrs by LC/MS/MS analysis; format: ADME, organism-based; parameters: dose 10 mg/kg, route intravenous
In short: as §2

[13] = Drug level in rat brain at 10 mg/kg, iv after 0.75 hrs by LC/MS/MS analysis; format: ADME, organism-based; parameters: dose 10 mg/kg, route intravenous; settings: read-out: Drug uptake
In short: as §2

[14] = Ratio of drug level in brain to plasma in rat at 10 mg/kg, iv after 0.75 hrs by LC/MS/MS analysis; format: ADME, organism-based; parameters: dose 10 mg/kg, route intravenous
In short: as §2

[15] = Ratio of drug level in brain to plasma in rat at 10 mg/kg, iv after 0.17 hrs by LC/MS/MS analysis; format: ADME, organism-based; parameters: dose 10 mg/kg, route intravenous
In short: as §2

[16] = Drug level in rat brain at 10 mg/kg, iv after 0.17 hrs by LC/MS/MS analysis; format: ADME, organism-based; parameters: dose 10 mg/kg, route intravenous; settings: read-out: Drug uptake
In short: as §2

T1 sequence (P09874 whole entry): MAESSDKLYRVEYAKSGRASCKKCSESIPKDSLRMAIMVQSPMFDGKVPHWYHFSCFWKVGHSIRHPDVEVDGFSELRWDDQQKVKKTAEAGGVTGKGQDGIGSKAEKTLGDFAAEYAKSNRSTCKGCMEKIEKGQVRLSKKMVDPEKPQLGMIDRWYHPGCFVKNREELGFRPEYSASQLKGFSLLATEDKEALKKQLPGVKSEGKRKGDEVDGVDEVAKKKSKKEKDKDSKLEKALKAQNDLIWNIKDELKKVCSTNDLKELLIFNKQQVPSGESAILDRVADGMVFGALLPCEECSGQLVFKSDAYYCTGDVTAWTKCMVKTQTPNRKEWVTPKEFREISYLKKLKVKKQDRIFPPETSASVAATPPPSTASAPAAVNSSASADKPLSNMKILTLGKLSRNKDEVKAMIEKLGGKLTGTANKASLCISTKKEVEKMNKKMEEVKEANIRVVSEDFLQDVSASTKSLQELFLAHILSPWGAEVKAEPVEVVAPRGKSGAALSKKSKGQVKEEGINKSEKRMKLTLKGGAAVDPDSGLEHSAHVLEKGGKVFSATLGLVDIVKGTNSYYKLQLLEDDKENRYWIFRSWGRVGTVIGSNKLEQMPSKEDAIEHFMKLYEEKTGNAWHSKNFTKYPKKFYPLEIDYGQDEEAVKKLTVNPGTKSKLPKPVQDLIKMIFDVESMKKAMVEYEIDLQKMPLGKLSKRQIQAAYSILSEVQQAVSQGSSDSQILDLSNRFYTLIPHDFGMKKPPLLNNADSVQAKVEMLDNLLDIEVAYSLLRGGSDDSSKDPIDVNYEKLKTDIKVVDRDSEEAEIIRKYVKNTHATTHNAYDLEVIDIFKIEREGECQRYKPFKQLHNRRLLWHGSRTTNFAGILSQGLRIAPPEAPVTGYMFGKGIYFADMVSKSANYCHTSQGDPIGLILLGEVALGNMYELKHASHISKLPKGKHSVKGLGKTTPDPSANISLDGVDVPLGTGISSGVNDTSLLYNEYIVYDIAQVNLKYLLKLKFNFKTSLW

| ED50 [1] [nM] | solubility [2] | IC50 [3] [nM] | Compound | further results |
| --- | --- | --- | --- | --- |
| 740 | Soluble | 56 | CCCN1CCCC(Oc2ccc3[nH]c(=O)c4c(c3c2)CCSC4)C1 (stereo not drawn) |  |
| 360 | Soluble | 38 | O=c1[nH]c2ccc(OC3CCN(CCc4ccccc4)CC3)cc2c2c1CSCC2 |  |
| 740 | Soluble | 71 | CC(C)CCN1CCC(Oc2ccc3[nH]c(=O)c4c(c3c2)CCSC4)CC1 |  |
| 1260 | Soluble | 40 | COCCN1CCC(Oc2ccc3[nH]c(=O)c4c(c3c2)CCSC4)CC1 |  |
| 580 | Soluble | 45 | CCCCCN1CCC(Oc2ccc3[nH]c(=O)c4c(c3c2)CCSC4)CC1 |  |
| 9440 | Soluble | > 10000 | CN(C)c1ccc(CCN2CCC(Oc3ccc4[nH]c(=O)c5c(c4c3)CCSC5)CC2)cc1 |  |
| 1000 |  |  | O=S(=O)(NCCCN1CCOCC1)c1ccc2c(c1)Cc1c-2nc(O)c2ccccc12 |  |
| 800 | Soluble | 53 | O=c1[nH]c2ccc(OC3CCN(Cc4ccccc4)CC3)cc2c2c1CSCC2 |  |
| 220 | Soluble | 42 | CCCN1CCC(Oc2ccc3[nH]c(=O)c4c(c3c2)CCSC4)CC1 | half-life [5]: 207 min; concentration at 0.75 h [6]: 610 ng/mL; clearance [7]: 56.7 mL/min/kg; concentration at 4 h [8]: 13 ng/g; Kp at 4 h [9]: 0.72; concentration at 4 h [10]: 18 ng/mL; AUC(0-inf) [11]: 2910 ng·h/mL; concentration at 0.17 h [12]: 2480 ng/mL; concentration at 0.75 h [13]: 391 ng/g; Kp at 0.75 h [14]: 0.64; Kp at 0.17 h [15]: 0.69; half-life [4]: 52.6 min; concentration at 0.17 h [16]: 1700 ng/g |

More lines, now with the values behind:

| Compound | ED50 [1] [nM] | solubility [2] | IC50 [3] [nM] | further results |
| --- | --- | --- | --- | --- |
| O=C1CC2(CCCC2)CC(=O)N1CCCCN1CCN(c2ncccn2)CC1 [BUSPIRONE] |  |  |  | half-life [4]: 3.8 min |
| O=c1[nH]c2ccc(OC3CCN(CCO)CC3)cc2c2c1CSCC2 | 1600 | Soluble | 29 |  |
| O=c1[nH]c2ccc(OC3CCN(CCN4CCCCC4)CC3)cc2c2c1CSCC2 | > 30000 | Soluble | 173 |  |
| CCN1CCCC(Oc2ccc3[nH]c(=O)c4c(c3c2)CCSC4)C1 (stereo not drawn) | 280 | Soluble | 25 |  |
| O=c1[nH]c2ccc(OC3CCN(c4ccccc4)CC3)cc2c2c1CSCC2 | 1860 |  | 695 |  |
| CN1CCC(Oc2ccc3[nH]c(=O)c4c(c3c2)CCSC4)C1 (stereo not drawn) | 730 | Soluble | 80 |  |
| O=c1[nH]c2ccc(OC3CCCNC3)cc2c2c1CSCC2 (stereo not drawn) | 890 | Soluble | 28 |  |
| CCN1CCC(Oc2ccc3[nH]c(=O)c4c(c3c2)CCSC4)C1 (stereo not drawn) | 350 | Soluble | 13 |  |
| O=c1[nH]c2ccc(O)cc2c2c1CSCC2 |  |  | 99 |  |
| CN1CCCC(Oc2ccc3[nH]c(=O)c4c(c3c2)CCSC4)C1 (stereo not drawn) | 580 | Soluble | 39 |  |
